# In ChEMBL document CHEMBL1795332, “Renin inhibitors for the treatment of hypertension: design and optimization of a novel series of pyridone-substituted piperidines” (Bioorg Med Chem Lett, 2011):
# Biological target: T1, Renin (Homo sapiens, UniProt P00797)
# T1 sequence (P00797 whole entry): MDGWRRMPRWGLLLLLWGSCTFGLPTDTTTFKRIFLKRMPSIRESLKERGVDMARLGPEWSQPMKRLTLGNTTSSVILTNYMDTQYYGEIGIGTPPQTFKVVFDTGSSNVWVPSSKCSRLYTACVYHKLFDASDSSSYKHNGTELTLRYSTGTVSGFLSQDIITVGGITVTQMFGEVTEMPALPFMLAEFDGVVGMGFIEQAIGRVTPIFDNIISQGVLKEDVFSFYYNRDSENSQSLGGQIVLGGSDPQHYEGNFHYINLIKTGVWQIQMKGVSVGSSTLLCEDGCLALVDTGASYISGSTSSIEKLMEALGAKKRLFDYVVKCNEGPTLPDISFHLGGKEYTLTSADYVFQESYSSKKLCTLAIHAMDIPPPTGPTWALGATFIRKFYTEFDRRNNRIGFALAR
# Assay: Inhibition of human recombinant renin using Q-FRET substrate after 3 hrs by fluorescence assay
# Conditions: not given
row,SMILES,IC50
1,COC(=O)NCCc1cc(Cl)c(Cl)c(CN(C(=O)[C@H]2CNCC[C@@H]2c2ccn(C)c(=O)c2)C2CC2)c1,61 nM
2,COCCNc1cc(Cl)c(Cl)c(CN(C(=O)[C@H]2CNCC[C@@H]2c2ccn(C)c(=O)c2)C2CC2)c1,7.1 nM
3,COCCCc1cc(CN(C(=O)[C@H]2CNCC[C@@H]2c2ccn(C)c(=O)c2)C2CC2)c2ccccc2c1,0.4 nM
4,COCCCc1cc(CN(C(=O)[C@H]2CNCC[C@@H]2c2ccn(C)c(=O)c2)C2CC2)c2ccccc2n1,1.4 nM

# Further lines, results first:
row,IC50,SMILES
1,1.7 nM,COCCCc1cc(Br)cc(CN(C(=O)[C@H]2CNCC[C@@H]2c2ccn(C)c(=O)c2)C2CC2)c1
2,18 nM,COCCCc1cc(CN(C(=O)[C@H]2CNCC[C@@H]2c2ccn(C)c(=O)c2)C2CC2)cc(-c2ccccc2)c1

# Biological target: Voltage-gated inwardly rectifying potassium channel KCNH2 (Homo sapiens, UniProt Q12809)
# Assay: Inhibition of human ERG
# Conditions: not given
# Chain of Voltage-gated inwardly rectifying potassium channel KCNH2 (Q12809 whole entry): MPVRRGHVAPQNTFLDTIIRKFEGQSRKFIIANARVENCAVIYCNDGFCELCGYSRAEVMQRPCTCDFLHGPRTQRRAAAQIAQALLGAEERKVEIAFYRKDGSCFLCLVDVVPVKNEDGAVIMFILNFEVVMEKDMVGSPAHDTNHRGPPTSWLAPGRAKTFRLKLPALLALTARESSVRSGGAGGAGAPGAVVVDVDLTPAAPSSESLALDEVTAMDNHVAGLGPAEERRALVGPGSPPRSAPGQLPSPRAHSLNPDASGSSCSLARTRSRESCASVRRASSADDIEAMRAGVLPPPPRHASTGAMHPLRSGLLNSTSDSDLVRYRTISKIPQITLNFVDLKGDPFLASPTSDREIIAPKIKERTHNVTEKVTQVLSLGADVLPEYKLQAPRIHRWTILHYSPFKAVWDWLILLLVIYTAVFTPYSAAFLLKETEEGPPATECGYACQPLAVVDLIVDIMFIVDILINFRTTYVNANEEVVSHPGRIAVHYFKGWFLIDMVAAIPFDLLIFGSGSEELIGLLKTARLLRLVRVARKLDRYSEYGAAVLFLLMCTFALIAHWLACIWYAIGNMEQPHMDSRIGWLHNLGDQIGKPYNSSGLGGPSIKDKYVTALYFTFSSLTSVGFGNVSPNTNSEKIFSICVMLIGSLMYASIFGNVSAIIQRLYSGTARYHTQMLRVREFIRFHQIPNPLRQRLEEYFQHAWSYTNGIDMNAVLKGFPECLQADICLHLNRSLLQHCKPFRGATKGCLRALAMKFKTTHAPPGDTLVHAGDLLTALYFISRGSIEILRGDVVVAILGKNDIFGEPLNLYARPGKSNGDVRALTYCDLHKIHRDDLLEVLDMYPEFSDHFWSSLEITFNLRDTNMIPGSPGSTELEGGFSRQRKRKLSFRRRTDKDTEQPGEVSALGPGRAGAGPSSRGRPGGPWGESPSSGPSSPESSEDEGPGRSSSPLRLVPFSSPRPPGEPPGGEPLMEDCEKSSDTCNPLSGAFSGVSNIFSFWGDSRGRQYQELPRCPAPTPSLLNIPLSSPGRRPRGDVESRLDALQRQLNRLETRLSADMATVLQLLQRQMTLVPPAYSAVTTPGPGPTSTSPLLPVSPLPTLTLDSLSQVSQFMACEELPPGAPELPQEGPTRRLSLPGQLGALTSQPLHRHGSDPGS
row,SMILES,Ki
1,COCCCc1cc(CN(C(=O)[C@H]2CNCC[C@@H]2c2ccc(OCCOc3c(Cl)cc(C)cc3Cl)cc2)C2CC2)cc(OCCOC)c1,0.8 µM
2,COCCCc1cc(CN(C(=O)[C@H]2CNCC[C@@H]2c2ccn(C)c(=O)c2)C2CC2)cc(OCCOC)c1,> 29 µM
3,COC(=O)NCCc1cc(Cl)c(Cl)c(CN(C(=O)[C@H]2CNCC[C@@H]2c2ccn(C)c(=O)c2)C2CC2)c1,15 µM
4,COCCNc1cc(Cl)c(Cl)c(CN(C(=O)[C@H]2CNCC[C@@H]2c2ccn(C)c(=O)c2)C2CC2)c1,18 µM
5,COCCCc1cc(CN(C(=O)[C@H]2CNCC[C@@H]2c2ccn(C)c(=O)c2)C2CC2)c2ccccc2c1,17 µM
6,COCCCc1cc(CN(C(=O)[C@H]2CNCC[C@@H]2c2ccn(C)c(=O)c2)C2CC2)c2ccccc2n1,> 29 µM

# Biological target: T1, Renin
# Assay: Inhibition of renin in human plasma using Q-FRET substrate pretreated for 10 mins before substrate addition measured after 1 hr
# Conditions: not given
row,SMILES,IC50
1,COC(=O)NCCc1cc(Cl)c(Cl)c(CN(C(=O)[C@H]2CNCC[C@@H]2c2ccn(C)c(=O)c2)C2CC2)c1,210 nM
2,COCCNc1cc(Cl)c(Cl)c(CN(C(=O)[C@H]2CNCC[C@@H]2c2ccn(C)c(=O)c2)C2CC2)c1,26 nM
3,COCCCc1cc(CN(C(=O)[C@H]2CNCC[C@@H]2c2ccn(C)c(=O)c2)C2CC2)c2ccccc2c1,1.4 nM
4,COCCCc1cc(CN(C(=O)[C@H]2CNCC[C@@H]2c2ccn(C)c(=O)c2)C2CC2)c2ccccc2n1,3 nM

# Continued, values first:
row,IC50,SMILES
1,3.5 nM,COCCCc1cc(Br)cc(CN(C(=O)[C@H]2CNCC[C@@H]2c2ccn(C)c(=O)c2)C2CC2)c1
2,81 nM,COCCCc1cc(CN(C(=O)[C@H]2CNCC[C@@H]2c2ccn(C)c(=O)c2)C2CC2)cc(-c2ccccc2)c1

# Biological target: T2, CYP3A4 (Homo sapiens, UniProt P08684)
# Assay: Reversible inhibition of CYP3A4 assessed as conversion of testosterone to 6-beta-hydroxytestosterone at 10 uM relative to control
# Assay type: ADME
# Conditions: probe testosterone
# T2 sequence (P08684 whole entry): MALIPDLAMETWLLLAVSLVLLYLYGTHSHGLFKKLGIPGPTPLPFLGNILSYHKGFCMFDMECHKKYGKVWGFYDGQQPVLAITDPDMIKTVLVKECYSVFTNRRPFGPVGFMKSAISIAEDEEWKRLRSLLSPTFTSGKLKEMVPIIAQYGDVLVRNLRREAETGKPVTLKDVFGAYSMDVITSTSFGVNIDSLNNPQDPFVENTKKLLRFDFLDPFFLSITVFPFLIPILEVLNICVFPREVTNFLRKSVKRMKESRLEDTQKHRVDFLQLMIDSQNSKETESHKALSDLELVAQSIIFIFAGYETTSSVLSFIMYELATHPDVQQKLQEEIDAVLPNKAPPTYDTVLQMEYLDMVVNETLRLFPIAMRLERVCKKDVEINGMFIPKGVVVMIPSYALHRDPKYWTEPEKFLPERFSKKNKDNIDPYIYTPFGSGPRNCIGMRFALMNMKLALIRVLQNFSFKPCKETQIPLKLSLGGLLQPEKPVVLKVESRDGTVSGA
row,SMILES,activity % at 10 µM
1,COCCCc1cc(CN(C(=O)[C@H]2CNCC[C@@H]2c2ccc(OCCOc3c(Cl)cc(C)cc3Cl)cc2)C2CC2)cc(OCCOC)c1,9%
2,COC(=O)NCCc1cc(Cl)c(Cl)c(CN(C(=O)[C@H]2CNCC[C@@H]2c2ccn(C)c(=O)c2)C2CC2)c1,45%
3,COCCNc1cc(Cl)c(Cl)c(CN(C(=O)[C@H]2CNCC[C@@H]2c2ccn(C)c(=O)c2)C2CC2)c1,71%
4,COCCCc1cc(CN(C(=O)[C@H]2CNCC[C@@H]2c2ccn(C)c(=O)c2)C2CC2)c2ccccc2c1,54%
5,COCCCc1cc(CN(C(=O)[C@H]2CNCC[C@@H]2c2ccn(C)c(=O)c2)C2CC2)c2ccccc2n1,95%

# Second part, the compound after the results:
row,activity % at 10 µM,SMILES
1,78%,COCCCc1cc(CN(C(=O)[C@H]2CNCC[C@@H]2c2ccn(C)c(=O)c2)C2CC2)cc(OCCOC)c1
2,15%,COCCCc1cc(Br)cc(CN(C(=O)[C@H]2CNCC[C@@H]2c2ccn(C)c(=O)c2)C2CC2)c1
3,23%,COCCCc1cc(CN(C(=O)[C@H]2CNCC[C@@H]2c2ccn(C)c(=O)c2)C2CC2)cc(-c2ccccc2)c1

# Biological target: T2, CYP3A4
# Assay: Time dependent inhibition of CYP3A4 assessed as conversion of testosterone to 6-beta-hydroxytestosterone at 10 uM relative to control
# Assay type: ADME
# Conditions: probe testosterone
# Summary of the method: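 Rate of CYP3A4 conversion of testosterone (250 μM) to 6-β-hydroxytestosterone measured before and after a 30 min incubation with compound at 10 μM (in DMSO). Difference expressed as % loss.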
row,SMILES,inhibition at 10 µM
1,COCCCc1cc(CN(C(=O)[C@H]2CNCC[C@@H]2c2ccc(OCCOc3c(Cl)cc(C)cc3Cl)cc2)C2CC2)cc(OCCOC)c1,27%
2,COC(=O)NCCc1cc(Cl)c(Cl)c(CN(C(=O)[C@H]2CNCC[C@@H]2c2ccn(C)c(=O)c2)C2CC2)c1,56%
3,COCCNc1cc(Cl)c(Cl)c(CN(C(=O)[C@H]2CNCC[C@@H]2c2ccn(C)c(=O)c2)C2CC2)c1,0%
4,COCCCc1cc(CN(C(=O)[C@H]2CNCC[C@@H]2c2ccn(C)c(=O)c2)C2CC2)c2ccccc2c1,34%
5,COCCCc1cc(CN(C(=O)[C@H]2CNCC[C@@H]2c2ccn(C)c(=O)c2)C2CC2)c2ccccc2n1,13%

# Other lines, results leading:
row,inhibition at 10 µM,SMILES
1,0%,COCCCc1cc(CN(C(=O)[C@H]2CNCC[C@@H]2c2ccn(C)c(=O)c2)C2CC2)cc(OCCOC)c1
2,45%,COCCCc1cc(Br)cc(CN(C(=O)[C@H]2CNCC[C@@H]2c2ccn(C)c(=O)c2)C2CC2)c1
3,0%,COCCCc1cc(CN(C(=O)[C@H]2CNCC[C@@H]2c2ccn(C)c(=O)c2)C2CC2)cc(-c2ccccc2)c1

# Test system: not listed separately
# Assay: Oral bioavailability in Sprague-Dawley rat at 20 mg/kg
# Assay type: ADME, organism-based
# Conditions: in vivo
row,SMILES,bioavailability
1,COCCCc1cc(CN(C(=O)[C@H]2CNCC[C@@H]2c2ccc(OCCOc3c(Cl)cc(C)cc3Cl)cc2)C2CC2)cc(OCCOC)c1,27%
2,COC(=O)NCCc1cc(Cl)c(Cl)c(CN(C(=O)[C@H]2CNCC[C@@H]2c2ccn(C)c(=O)c2)C2CC2)c1,1%
3,COCCNc1cc(Cl)c(Cl)c(CN(C(=O)[C@H]2CNCC[C@@H]2c2ccn(C)c(=O)c2)C2CC2)c1,1%
4,COCCCc1cc(CN(C(=O)[C@H]2CNCC[C@@H]2c2ccn(C)c(=O)c2)C2CC2)c2ccccc2c1,4%
5,COCCCc1cc(CN(C(=O)[C@H]2CNCC[C@@H]2c2ccn(C)c(=O)c2)C2CC2)c2ccccc2n1,1%

# Further lines, results first:
row,bioavailability,SMILES
1,3%,COCCCc1cc(CN(C(=O)[C@H]2CNCC[C@@H]2c2ccn(C)c(=O)c2)C2CC2)cc(OCCOC)c1
2,15%,COCCCc1cc(Br)cc(CN(C(=O)[C@H]2CNCC[C@@H]2c2ccn(C)c(=O)c2)C2CC2)c1
3,8%,COCCCc1cc(CN(C(=O)[C@H]2CNCC[C@@H]2c2ccn(C)c(=O)c2)C2CC2)cc(-c2ccccc2)c1
